Data: ChEMBL document CHEMBL4513216, “Probing the Open Global Health Chemical Diversity Library for Multistage-Active Starting Points for Next-Generation Antimalarials” (ACS Infect Dis, 2020)

Assay: Toxicity liver stage against HepG2, at 10uM
Type: cell-based
Parameters: test concentration 10 uM, cell line HepG2-A16-CD81EGFP
Settings: human, HepG2-A16-CD81EGFP cells; read-out: INHIBITION
How it was run: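 Uninfected HepG2-A16-CD81EGFP cells, 3 × 10^3 per well, 1536-well, plated on prespotted compound at 10 μM final, parasite-free screening media added to match infected plates; puromycin 10 μM positive, DMSO 0.5% negative; run in parallel with 48 h PbLuc assay at 37 °C, 5% CO2; viability by CellTiter-Glo luminescence, normalized to controls.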

SMILES | cytotoxicity at 10 µM [%]
Cc1c(Cl)cccc1NC(=O)c1nc[nH]n1 | -7.93
CS(=O)(=O)c1ccc(O[C@H]2COCCN(C(=O)c3ccno3)C2)cc1 | 0.0962
N#Cc1cccc(C(=O)Nc2ccc([C@@H](O)[C@H]3COCC(=O)N3)cc2)c1 | -4.25
O=C(c1cc(CC2(NC3CCCCC3)COC2)no1)N1CCCCC1 | 7.65
CC(C)c1sc(Cl)nc1C(=O)N1CCN(c2ccccc2)CC1 | -87.6
O=c1[nH]c2c(-c3ccccn3)nsc2c(=O)n1CC1CCCO1 (stereo not drawn) | 9.26
COc1ccc(F)cc1S(=O)(=O)N1CCC(OC)CC1 | -3.97
CS(=O)(=O)C1CCN(S(=O)(=O)c2ccc(F)c(F)c2)CC1 | -10.4
COc1cc(N2C[C@H]3CN(C(=O)c4cnccn4)C[C@H]3C2)ncn1 | -141
COc1nn(C)c2c1CCCN(S(=O)(=O)c1cccs1)C2 | -112
CCNC(=O)N1CCC2(C1)c1ccccc1S(=O)(=O)N2CCOC (stereo not drawn) | -151
COC(=O)c1cc2c(OC)c(C)c(OC)cc2[nH]1 | -12.8
CC(C)n1[nH]c(=O)c2c1NC(=O)CC2c1ccc(C#N)cc1 (stereo not drawn) | 3.92
CC(C)(C)n1ncc2c1NC(=O)CC2c1ccc(C#N)cc1 (stereo not drawn) | -1.26
CN(C)CC(=O)N1CCOCC2(C1)CN(c1ccccc1)C(=O)CO2 (stereo not drawn) | 0.00964
O=C(c1cscn1)N1C[C@@H]2[C@@H](C1)OCC(=O)N2CC1CCCC1 | -10.2
CCNC(=O)c1ncn2c1CN(C)S(=O)(=O)c1ccccc1-2 | -10.1
COC[C@H]1CCC[C@]12CN(C(=O)NCc1ccccc1)CCO2 | -11.6
CCN(CC)CCCNC(=O)C(C)n1cc(Br)cn1 (stereo not drawn) | -3.33
COCc1nc(N(C)C)ncc1C(=O)NC(C)C | 12.8
CC(C(=O)N1CCc2ccccc2C1)n1cc(Br)cn1 (stereo not drawn) | -8.77
O=C(c1ccccc1F)N1CCCC1Cn1c(=O)oc2ccccc21 (stereo not drawn) | 4.49
O=C1N[C@H]2OCCC[C@H]2[C@H](c2ccc(C(=O)O)cc2)N1 | -2.51
CC(=O)Nc1ccc(CCC2(NC(=O)C3CCCO3)CCCCC2)cn1 (stereo not drawn) | 1.6
Nc1nccnc1CC1CCCN(Cc2cccc3[nH]ccc23)C1 (stereo not drawn) | 0.994
Cc1cc(C2CCCN2C(=O)c2csc(-c3cnn(C)c3)n2)on1 (stereo not drawn) | 15.6
CC(Oc1ccc(C(=O)NCCNS(C)(=O)=O)cn1)c1ccccc1 (stereo not drawn) | 7.44

SMILES | cytotoxicity at 10 µM [%]
O=C(CCc1ccc(C(F)(F)F)cc1)N1CCCS1(=O)=O | 4.37
CC(C)COc1cncc(N2CCCN(CC(F)(F)F)CC2)n1 | 4.29
CCNc1cc2c(nn1)CCN(C(=O)C1Cc3ccccc3S1)C2 (stereo not drawn) | -1.4
O=C(Cn1cccc2oc(=O)nc1-2)NCC1Cc2ccccc2O1 (stereo not drawn) | -7.79
CC(C)c1nc(C2CCCN(C(=O)CN(C)S(C)(=O)=O)C2)no1 (stereo not drawn) | -0.304
CN(CC(=O)N1CCN(c2cnccn2)CC1)c1ccc(Cl)cn1 | -0.487
Cc1nnc2n1CCN(C(=O)c1ccn(-c3cccc(F)c3)n1)C2 | -144
CCc1nnc2n1CCN(C(=O)c1cn(-c3ccccc3)nn1)C2 | -141
CC(C)c1ncncc1C(=O)NCCN1CCOCC1 | -0.103
Cc1cc(C(=O)NC2CCN(CC(N)=O)CC2)nn1C(C)(C)C | -5.22
Cc1ccc(CNC(=O)NC(C)CCS(C)(=O)=O)cc1F (stereo not drawn) | -146
CCC(CNS(C)(=O)=O)Oc1ccccc1C (stereo not drawn) | 17.3
CCN(C(=O)CN1CCC(c2ccccc2)C1)C1CC1 (stereo not drawn) | 9.4
O=C(c1ccc(Sc2ccccn2)cc1)N1CCCSCC1 | 11.5
CC(CO)(NCc1noc(Cc2ccccc2)n1)C1CCCCC1 (stereo not drawn) | -17.2
CCCn1cc(NC(=O)c2cccc3cccnc23)ccc1=O | -4.73
COc1ccc(C)cc1NS(=O)(=O)c1ccc(CCNC(C)=O)s1 | 0.549
CC(C)N(Cc1ccccn1)C(=O)CCOc1cccc(F)c1 | 4.58
Cc1cccc(CN(Cc2ccccn2)S(=O)(=O)N(C)C)c1 | -1.74
CCOC(=O)NC1CCCN(Cc2ccc(-n3cncn3)c(C)c2)C1 (stereo not drawn) | 2.12
Cc1nnc(SCCC(=O)N(C)Cc2c(F)cccc2Cl)[nH]1 | 1.69
O=C(c1cnc2[nH]c(=O)[nH]c(=O)c2c1)N1CCCC1C1CCCCC1 (stereo not drawn) | -5.94
CC(C)(CNC(=O)OC(C)(C)C)NC(=O)C1CC(=O)N(C2CC2)C1 (stereo not drawn) | 14.3
COCCn1cc(C(=O)N2CCCC2c2cccc(F)c2)ccc1=O (stereo not drawn) | -3.48
Cc1cnc(NC(=O)N2CCCC2)s1 | -13.6
Cn1nc2c(cc1=O)CN(CC(=O)Nc1ccc(Cl)cn1)CC2 | 0.874
